The record followed here is ChEMBL document CHEMBL4699413, “Structure-guided discovery of selective methionyl-tRNA synthetase inhibitors with potent activity against Trypanosoma brucei” (RSC Med Chem, 2020).

SMILES strings stand for the structures. Some results are limits rather than exact numbers.

Data set [1] in a line: Cytotoxicity against human WIL2-NS cells assessed as reduction in cell viability after 48 hrs by alamar blue dye based assay. The method in brief:
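CRL-8155 lymphocytic cells in RPMI with 10% heat-inactivated FBS, 2 mM L-glutamine, 0.4 mM sodium pyruvate, penicillin/streptomycin, 37 °C, 5% CO₂; 30 000 cells/well; quadruplicate serial 3-fold dilutions from 50 µM (or 25 µM); AlamarBlue at 48 h, 50 µM quinacrine as background; percent inhibition versus untreated wells; single experiment.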

For data set [2], the system named is Trypanosoma brucei brucei. Nature of the data set: Antitrypanosomal activity against blood stream form of Trypanosoma brucei brucei 427 assessed as parasite growth inhibition incubated for 48 hrs by alamar blue dye based assay. As to conditions: Trypanosoma brucei, 427, 48 h. It is filed as functional, organism-based. In outline: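 Bloodstream-form BSF 427 parasites in HMI-9 with 10% heat-inactivated FBS and penicillin/streptomycin, 37 °C, 5% CO₂; 10 000 cells/well initial inoculum; serial 3-fold dilutions in triplicate; Alamar Blue read at 48 h. Pentamidine control.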
A general note: Resazurin is reduced to fluorescent resorufin, in cell work by metabolically active cells.

The nature of data set [3]: Cytotoxicity against human HepG2 cells assessed as reduction in cell viability after 48 hrs by alamar blue dye based assay.
Data set [4] relates to mitochondrial MetRS (mitochondrial protein synthesis). Nature of the data set: Selectivity index, ratio of EC50 for inhibition of mitochondrial MetRS-mediated mitochondrial protein synthesis in human HepG2 cells to EC50 for antitrypanosomal activity against blood stream form of Trypanosoma brucei brucei 427. It is filed as toxicity, cell-based. The following applies: read-out: Ratio EC50.

Data set [5] in a line: Ratio of drug level in brain to plasma in Swiss Webster mouse at 5 mg/kg, ip measured after 60 mins by LC-MS analysis. It is filed as ADME, organism-based. As to conditions: 1 h. In outline: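 Swiss Webster mice, triplicate, 5 mg kg⁻¹ IP in 7% Tween80, 5% DMSO, 3% EtOH in saline; plasma and brain collected 1 h post-dose; brain homogenized in water, extracts measured by LC-MS/MS; brain levels corrected for 3% v/w blood content.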

Data set [6] concerns the target T1, Methionine--tRNA ligase, mitochondrial (Homo sapiens, UniProt Q96GW9).
T1 sequence (Q96GW9 whole entry): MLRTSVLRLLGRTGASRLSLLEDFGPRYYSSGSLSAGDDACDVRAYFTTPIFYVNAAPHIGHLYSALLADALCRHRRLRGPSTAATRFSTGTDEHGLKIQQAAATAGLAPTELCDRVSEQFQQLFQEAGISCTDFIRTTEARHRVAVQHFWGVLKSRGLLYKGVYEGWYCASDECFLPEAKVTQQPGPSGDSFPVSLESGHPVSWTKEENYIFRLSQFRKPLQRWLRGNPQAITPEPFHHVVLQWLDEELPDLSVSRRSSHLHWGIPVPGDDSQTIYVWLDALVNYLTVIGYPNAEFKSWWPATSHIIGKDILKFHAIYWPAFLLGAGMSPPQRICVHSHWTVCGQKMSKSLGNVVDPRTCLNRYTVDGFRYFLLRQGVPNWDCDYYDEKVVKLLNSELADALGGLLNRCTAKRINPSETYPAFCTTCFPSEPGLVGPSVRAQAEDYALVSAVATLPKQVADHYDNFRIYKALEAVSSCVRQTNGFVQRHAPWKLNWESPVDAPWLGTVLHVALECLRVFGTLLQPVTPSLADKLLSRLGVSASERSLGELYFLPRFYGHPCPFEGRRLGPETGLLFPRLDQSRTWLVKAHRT
Nature of the data set: Inhibition of mitochondrial MetRS-mediated mitochondrial protein synthesis in human HepG2 cells measured after 6 days by ELISA. It is filed as cell-based. The method in brief: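 HepG2 seeded 6000 cells/well on collagen-coated plates, grown 24 h in DMEM/F12 with 10% FBS, pyruvate, antibiotics; then serial 3-fold dilutions from 25 µM in duplicate, 6 days at 37 °C, medium with compound refreshed every 48 h; paraformaldehyde-fixed, COX-1 quantified by in-cell ELISA. Chloramphenicol control.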

The nature of data set [7]: Inhibition of recombinant N-terminal His6-tagged trypanosoma brucei brucei 427 Methionyl-tRNA synthetase (237 to 773 residues) expressed in Escherichia coli assessed as ATP depletion using L-methionine and tRNA as substrate by Kinase-Glo luminescence assay. In general terms: Kinase-Glo measures the ATP left after a reaction by luminescence.

The CC50 is the concentration that lowers cell viability or growth by half. As usually defined, the EC50 is the concentration giving half of the maximal effect. `COc1cc(-c2cccc3nc(Cc4nc5nc(Cl)ccc5[nH]4)cn23)c(Cl)cc1Cl`: the CC50 at 48 h in data set [1] was 9500 nM; in data set [3], more than 50000 nM. For the same compound, the EC50 in data set [2] came to 3.5 nM; in data set [6] it was 507 nM. The selectivity ratio in data set [4] worked out at 145. In addition, the BPR in data set [5] was found to be 0%.
As a reminder, the IC50 is the concentration at which inhibition is half-maximal. `O=c1[nH]c(Cc2ccc(Cl)cc2Cl)cn1Cc1nc2ccccc2[nH]1`: in data set [7], the half-inhibitory concentration (IC50) is less than 40 nM. The EC50 in data set [2] was 350 nM.
As for `COc1cc(Cl)c(-c2cccc3nc(Cc4nc5nc(Cl)ccc5[nH]4)cn23)cc1OC`, the CC50 at 48 h turned out to be 19000 nM in data set [1] and 28200 nM in data set [3]. Besides, the EC50 in data set [2] worked out at 3.1 nM; in data set [6] it was 478 nM. Moreover, the selectivity ratio in data set [4] came to 154. The BPR in data set [5] is 0.5%.
On to `COc1cc(-c2cccc3nc(Cc4nc5nc(F)ccc5[nH]4)cn23)c(Cl)cc1Cl`, for which the figures for the CC50 at 48 h in data set [1] and in data set [3] were 10400 nM and more than 50000 nM, respectively. The EC50 in data set [2] was found to be 8.4 nM; in data set [6] it was 1750 nM. Further, the selectivity ratio in data set [4] was found to be 203. For the same compound, the BPR in data set [5] is on record as 0.6%.
As for `CCn1c(Cc2ccc(OC)cc2Cl)cn(Cc2nc3nc(F)ccc3[nH]2)c1=O`, the CC50 at 48 h in data set [1] and in data set [3] was more than 50000 nM in each case. The EC50 in data set [2] is 1.8 nM; in data set [6] it was 75 nM. Moreover, the selectivity ratio in data set [4] amounted to 42. Also, in data set [5], the BPR came out at 0%.
Regarding `COc1cc(Cl)c(-c2cccc3nc(Cc4nc5nc(F)ccc5[nH]4)cn23)cc1OC`, the CC50 at 48 h in data set [1] and in data set [3] was more than 25000 nM in each case. Further, the EC50 in data set [2] was determined as 7.2 nM; in data set [6] it was 316 nM. Moreover, in data set [4], the selectivity ratio was determined as 45. The BPR in data set [5] was 0%.
